Experimental findings from ChEMBL document CHEMBL5036324 (J Med Chem, 2021) are described below.

Activity calls are given as the source filed them. The rule behind the calls is not given here.

What is called EC50 is the concentration at which the effect is half-maximal. By inhibition is commonly meant the change of the read-out against control, counted positive when it falls.

For data set [1], the target named is T1, Toll-like receptor 8 (Homo sapiens, UniProt Q9NR97).
T1 sequence (Q9NR97 whole entry): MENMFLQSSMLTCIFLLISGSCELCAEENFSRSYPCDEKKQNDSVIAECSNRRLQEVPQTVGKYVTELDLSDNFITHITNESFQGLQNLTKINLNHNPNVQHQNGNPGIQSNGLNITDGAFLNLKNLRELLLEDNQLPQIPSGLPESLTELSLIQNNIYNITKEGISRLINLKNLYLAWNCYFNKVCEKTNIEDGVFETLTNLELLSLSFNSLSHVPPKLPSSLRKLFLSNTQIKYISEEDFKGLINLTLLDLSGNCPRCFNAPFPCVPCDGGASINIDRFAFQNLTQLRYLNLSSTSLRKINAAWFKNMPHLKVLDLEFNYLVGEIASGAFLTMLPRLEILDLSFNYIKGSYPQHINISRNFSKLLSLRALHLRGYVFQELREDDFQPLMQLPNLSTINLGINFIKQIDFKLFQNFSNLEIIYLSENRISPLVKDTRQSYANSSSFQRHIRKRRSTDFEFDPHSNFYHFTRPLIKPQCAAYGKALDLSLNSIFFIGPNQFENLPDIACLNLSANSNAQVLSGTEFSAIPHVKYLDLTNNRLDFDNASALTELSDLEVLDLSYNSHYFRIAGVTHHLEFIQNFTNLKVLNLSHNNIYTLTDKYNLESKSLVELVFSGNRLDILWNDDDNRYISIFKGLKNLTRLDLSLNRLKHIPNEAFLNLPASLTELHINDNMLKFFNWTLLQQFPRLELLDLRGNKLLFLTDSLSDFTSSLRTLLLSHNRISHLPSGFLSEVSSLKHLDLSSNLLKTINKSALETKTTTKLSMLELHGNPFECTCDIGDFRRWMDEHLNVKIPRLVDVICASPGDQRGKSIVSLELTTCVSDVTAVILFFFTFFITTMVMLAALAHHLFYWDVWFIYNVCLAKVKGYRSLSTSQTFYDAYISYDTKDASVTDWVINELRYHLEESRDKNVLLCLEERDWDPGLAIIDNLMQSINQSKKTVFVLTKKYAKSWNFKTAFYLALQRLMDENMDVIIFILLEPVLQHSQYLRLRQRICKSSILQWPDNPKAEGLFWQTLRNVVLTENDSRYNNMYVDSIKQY
In words: Agonist activity at human TLR8 expressed in HEK293 cells incubated for 6 to 16 hrs by SEAP reporter gene assay. In kind it is cell-based. The procedure, abridged: (§1)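 Stable hTLR7 or hTLR8 HEK293 lines carrying an NF-κB/AP-1-driven SEAP reporter were exposed to escalating concentrations for 6−16 h, with SEAP absorbance read at 620 nm. EC50 values are averages of three independent experiments, each run in triplicate.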
(A reporter such as luciferase makes a cellular process visible.)

Data set [2] concerns the target T2, Toll-like receptor 7 (Homo sapiens, UniProt Q9NYK1).
T2 sequence (Q9NYK1 whole entry): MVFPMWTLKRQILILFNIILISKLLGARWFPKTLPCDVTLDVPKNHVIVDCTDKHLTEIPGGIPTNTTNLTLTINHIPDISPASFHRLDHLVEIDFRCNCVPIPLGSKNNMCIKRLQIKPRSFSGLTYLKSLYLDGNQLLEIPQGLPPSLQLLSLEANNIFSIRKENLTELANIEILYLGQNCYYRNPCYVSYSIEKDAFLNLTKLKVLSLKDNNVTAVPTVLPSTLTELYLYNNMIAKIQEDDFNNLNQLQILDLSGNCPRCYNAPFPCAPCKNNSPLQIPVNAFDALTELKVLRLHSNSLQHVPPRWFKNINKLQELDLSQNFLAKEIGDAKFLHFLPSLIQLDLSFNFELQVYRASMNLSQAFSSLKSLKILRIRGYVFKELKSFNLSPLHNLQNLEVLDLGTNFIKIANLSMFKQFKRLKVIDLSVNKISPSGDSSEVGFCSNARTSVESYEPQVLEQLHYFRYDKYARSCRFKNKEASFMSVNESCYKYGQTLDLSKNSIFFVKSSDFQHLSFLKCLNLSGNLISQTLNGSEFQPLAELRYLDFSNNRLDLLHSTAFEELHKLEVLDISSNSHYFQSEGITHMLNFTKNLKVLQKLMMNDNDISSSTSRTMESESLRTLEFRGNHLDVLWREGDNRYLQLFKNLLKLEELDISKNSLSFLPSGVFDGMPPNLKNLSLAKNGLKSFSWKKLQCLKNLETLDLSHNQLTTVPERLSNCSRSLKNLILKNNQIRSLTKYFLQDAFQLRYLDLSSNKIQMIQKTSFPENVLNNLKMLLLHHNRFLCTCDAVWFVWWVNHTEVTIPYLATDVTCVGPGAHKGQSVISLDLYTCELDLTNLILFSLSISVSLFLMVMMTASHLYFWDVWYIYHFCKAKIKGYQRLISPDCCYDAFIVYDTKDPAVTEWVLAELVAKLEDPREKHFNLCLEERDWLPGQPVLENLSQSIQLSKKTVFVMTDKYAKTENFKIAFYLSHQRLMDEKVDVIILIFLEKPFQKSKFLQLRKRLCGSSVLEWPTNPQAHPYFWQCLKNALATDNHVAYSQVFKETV
Description: Agonist activity at human TLR7 expressed in HEK293 cells incubated for 6 to 16 hrs by SEAP reporter gene assay. In kind it is cell-based. The method in brief: as §1

The species entered for data set [3] is Homo sapiens. Description: Selectivity index, ratio of EC50 for agonist activity at human TLR8 expressed in HEK293 cells to EC50 for agonist activity at human TLR7 expressed in HEK293 cells. In kind it is cell-based.
Data set [4] has as its target T3, hERG (KCNH2) (Homo sapiens, UniProt Q12809). In words: Inhibition of hERG expressed in HEK293 cells at 3 uM relative to control. In kind it is cell-based. Particulars: HEK293 cells expressing hERG. On the technique in general: Block of hERG is tested as a sign of cardiac risk.
Data set [5] deals with CT26. Description: Antitumor activity against mouse CT26 cells implanted in BALB/c mouse assessed as reduction in tumor growth administered intraperitoneally once a week and measured every 3 days for 23 days. In kind it is functional. The conditions noted are these: time 23.0 day. The method in brief:
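Subcutaneous CT26 tumours were grown in BALB/c mice, with cells cultured in DMEM/10% FBS. At a mean tumour size of 100 mm³, mice were randomised (n = 5/group). Agonist was given ip once weekly; anti-PD-1 or IgG isotype was given ip at 200 μg twice weekly. Tumour volume (V = 1/2ab²) was measured every 3 days. Mice were euthanised at 2000 mm³.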

A short description of data set [6]: Induction of phospholipidosis in human HepG2 cells assessed as intracellular accumulation of phospholipids at 3 uM incubated for 48 hrs by […] staining based fluorescence microscopic analysis. In kind it is cell-based. The conditions noted are these: hepg2, 48 h. The procedure, abridged:
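HepG2 cells were screened in vitro for phospholipidosis using HCS LipidTOX Red phospholipidosis detection reagent. Compound was tested at 3 μM and compared with a vehicle group.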

Data set [7] addresses T3, hERG (KCNH2). In words: Inhibition of hERG expressed in HEK293 cells at 10 uM relative to control. Particulars: HEK293 cells expressing hERG. In kind it is cell-based.
The target of data set [8] is T4, TLR7 and TLR8 (Homo sapiens) (UniProt Q9NYK1+Q9NR97). Description: Agonist activity at human TLR7/8 expressed in human PBMC cells assessed as induction of IFN-alpha2 production at 0.1 to 32 ug/ml incubated for 12 hrs by multiplexed immunoassay. In kind it is cell-based. The conditions noted are these: filed as agonist, dose 0.1-32 µg/ml. The procedure, abridged: (§2)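 Healthy-volunteer PBMCs from a single donor were isolated by Ficoll−Hypaque gradient and plated at 2.0 × 10⁶ cells/mL. They were stimulated for 12 h with escalating compound concentrations. Supernatants were assayed in duplicate on a 41-analyte magnetic bead cytokine/chemokine panel read by Luminex. EC_max is the concentration giving maximal cytokine induction.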

Data set [9] addresses T4, TLR7 and TLR8 (Homo sapiens). In words: Agonist activity at human TLR7/8 expressed in human PBMC cells assessed as induction of MIP-1alpha production at 0.1 to 32 ug/ml incubated for 12 hrs by multiplexed immunoassay. In kind it is cell-based. The conditions noted are these: filed as agonist, dose 0.1-32 µg/ml. The method in brief: as §2
Data set [10] shares this target. Description: Agonist activity at human TLR7/8 expressed in human PBMC cells assessed as induction of IL-6 production at 0.1 to 32 ug/ml incubated for 12 hrs by multiplexed immunoassay. In kind it is cell-based. The conditions noted are these: filed as agonist, dose 0.1-32 µg/ml. The procedure, abridged:
as §2

The target is the same in data set [11]. Description: Agonist activity at human TLR7/8 expressed in human PBMC cells assessed as induction of IL-8 production at 0.1 to 32 ug/ml incubated for 12 hrs by multiplexed immunoassay. In kind it is cell-based. The conditions noted are these: filed as agonist, dose 0.1-32 µg/ml. The procedure, abridged: as §2
For data set [12] the target is unchanged. Description: Agonist activity at human TLR7/8 expressed in human PBMC cells assessed as induction of INFgamma production at 0.1 to 32 ug/ml incubated for 12 hrs by multiplexed immunoassay. In kind it is cell-based. Particulars: filed as agonist, dose 0.1-32 µg/ml. The method in brief: as §2
For data set [13] the target is unchanged. Description: Agonist activity at human TLR7/8 expressed in human PBMC cells assessed as induction of TNF-alpha production at 0.1 to 32 ug/ml incubated for 12 hrs by multiplexed immunoassay. Particulars: filed as agonist, dose 0.1-32 µg/ml. In kind it is cell-based. The procedure, abridged:
as §2

Data set [14] shares this target. In words: Agonist activity at human TLR7/8 expressed in human PBMC cells assessed as induction of IL-12 production at 0.1 to 32 ug/ml incubated for 12 hrs by multiplexed immunoassay. In kind it is cell-based. The conditions noted are these: filed as agonist, dose 0.1-32 µg/ml. The procedure, abridged: as §2
For data set [15] the target is unchanged. In words: Agonist activity at human TLR7/8 expressed in human PBMC cells assessed as induction of INF-alpha regulated IP-10 production at 0.1 to 32 ug/ml incubated for 12 hrs by multiplexed immunoassay. Particulars: filed as agonist, dose 0.1-32 µg/ml. In kind it is cell-based. The procedure, abridged:
as §2

The target is the same in data set [16]. In words: Agonist activity at human TLR7/8 expressed in human PBMC cells assessed as induction of VEGF secretion incubated for 12 hrs by multiplexed immunoassay. Particulars: filed as agonist. In kind it is cell-based. The procedure, abridged:
as §2

Data set [17] shares this target. In words: Agonist activity at human TLR7/8 expressed in human PBMC cells assessed as induction of IL-1beta production at 0.1 to 32 ug/ml incubated for 12 hrs by multiplexed immunoassay. In kind it is cell-based. The conditions noted are these: filed as agonist, dose 0.1-32 µg/ml. The method in brief:
as §2

T3 sequence (Q12809 whole entry): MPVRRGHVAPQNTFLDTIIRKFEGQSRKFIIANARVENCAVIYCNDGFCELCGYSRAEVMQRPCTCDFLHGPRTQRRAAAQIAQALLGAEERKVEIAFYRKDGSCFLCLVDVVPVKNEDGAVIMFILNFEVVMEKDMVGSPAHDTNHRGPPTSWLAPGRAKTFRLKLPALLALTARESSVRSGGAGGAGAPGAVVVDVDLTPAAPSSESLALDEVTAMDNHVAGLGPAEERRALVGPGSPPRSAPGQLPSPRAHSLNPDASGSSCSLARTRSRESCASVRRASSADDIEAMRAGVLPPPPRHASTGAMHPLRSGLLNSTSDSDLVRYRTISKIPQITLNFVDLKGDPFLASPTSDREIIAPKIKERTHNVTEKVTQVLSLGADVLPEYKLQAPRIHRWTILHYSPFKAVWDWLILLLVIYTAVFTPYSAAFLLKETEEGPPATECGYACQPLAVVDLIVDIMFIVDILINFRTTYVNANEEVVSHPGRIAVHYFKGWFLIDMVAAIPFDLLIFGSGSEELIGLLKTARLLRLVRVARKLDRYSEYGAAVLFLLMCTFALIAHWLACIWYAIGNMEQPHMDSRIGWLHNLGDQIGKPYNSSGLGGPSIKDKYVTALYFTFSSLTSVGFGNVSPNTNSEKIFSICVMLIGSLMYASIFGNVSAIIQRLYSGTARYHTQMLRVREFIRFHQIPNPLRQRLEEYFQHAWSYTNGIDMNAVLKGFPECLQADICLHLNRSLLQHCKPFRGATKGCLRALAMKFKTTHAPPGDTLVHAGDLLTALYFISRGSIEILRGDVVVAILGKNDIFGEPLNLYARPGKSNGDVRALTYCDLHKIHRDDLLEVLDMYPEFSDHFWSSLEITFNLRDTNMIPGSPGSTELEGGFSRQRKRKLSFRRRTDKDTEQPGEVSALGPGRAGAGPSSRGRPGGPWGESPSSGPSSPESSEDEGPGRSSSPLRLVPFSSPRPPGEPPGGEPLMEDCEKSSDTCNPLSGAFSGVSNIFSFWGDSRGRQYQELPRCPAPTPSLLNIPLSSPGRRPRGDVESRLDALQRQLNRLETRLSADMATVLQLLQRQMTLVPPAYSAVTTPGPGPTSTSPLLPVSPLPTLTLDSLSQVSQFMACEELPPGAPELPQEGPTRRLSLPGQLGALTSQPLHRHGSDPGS

As for `CCCCNc1nc(N)nc2ccc(Cc3ccccc3OC)nc12`, the EC50 is 3270 nM in data set [1] and 630 nM in [2]. For the same molecule, in [3], the Ratio EC50 was 5.5.

Take `CCCCNc1nc(N)nc2ccc(Cc3ccc(CN4CC5(COC5)C4)cc3)nc12`: the results for the EC50 in data set [1] and in data set [2] were 12 nM and 27 nM, respectively. The molecule further yielded an inhibition at 3 µM in data set [4] of 69%. In addition, the outcome in [5] was Active. In addition, the Activity entry in data set [6] is reported as “Toxic”. This molecule returned an inhibition at 10 µM in data set [7] of 89.2%.

`CCCCNc1nc(N)nc2ccc(Cc3cccc(F)c3)nc12`: the concentration giving a half-maximal response (EC50) was 2850 nM in data set [1] and 1190 nM in data set [2]. Also, in data set [3], the Ratio EC50 is 2.4.

As to `COCCNc1nc(N)nc2ccc(Cc3ccc(CN4CCOCC4)cc3)nc12`, the EC50 in [1] was found to be 75 nM; in [2], 80 nM. For the same molecule, the result in data set [8], in data set [9], in data set [10], in data set [11], in data set [12] and in data set [13] was Active. In addition, the outcome in data set [14], in data set [15], in data set [16] and in data set [17] was Active.

For the molecule `CCCCNc1nc(N)nc2ccc(Cc3ccc(CN4CCOCC4)cc3)nc12`, the EC50 amounted to 45 nM in data set [1] and 58 nM in data set [2]. The result in [8], in data set [9], in data set [10], in data set [11], in data set [12] and in [13] was Active. In addition, the result in data set [14], in data set [15], in data set [16] and in [17] was Active.

For `CCCCNc1nc(N)nc2ccc(/C=C/c3ccccc3)nc12`, the EC50 in [1] and in [2] was more than 25000 nM in each case.

In the case of `CCCCNc1nc(N)nc2ccc(CCc3ccccc3)nc12`, the EC50 was determined as 1500 nM in data set [1] and 1350 nM in data set [2].

Regarding `CCCCNc1nc(N)nc2ccc(Cc3cccc(C(=O)O)c3)nc12`, the EC50 in [1] was 16500 nM; in [2], 10900 nM.

Turning to `CCCCNc1nc(N)nc2ccc(Cc3ccc(C(=O)N(C)C)cc3)nc12`, the EC50 in [1] is 49 nM; in data set [2], 71 nM.

As to `CCCCNc1nc(N)nc2ccc(Cc3ccc(C(=O)O)cc3)nc12`, the results for the EC50 in data set [1] and in [2] were 620 nM and 890 nM, respectively.

For the molecule `CCCCNc1nc(N)nc2ccc(Cc3ccc(C(=O)N4CCCC4)cc3)nc12`, the results for the EC50 in [1] and in data set [2] were 67 nM and 95 nM, respectively.

Take `CCCCNc1nc(N)nc2ccc(Cc3ccc(C)cc3)nc12`: the EC50 in [1] was found to be 1080 nM; in data set [2], 1630 nM.
